# bIAP act – increases bovine intestinal alkaline phosphatase activity; purified bovine IAP, CDP-star luminescence, 30 min; stronger effect = higher value; fold of DMSO-control signal, blank-subtracted; activation factor at 20 µM; 0.17% of 200,000 active; AID 1016;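 active = activation factor of 2 or more at 20 µM, a signal rise over negative controls twice the positive control's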
# mIAP activ – mouse IAP activation. 0.24% of 330,000 active. muIAP, CDP-Star luminescence, 30 min; stronger effect = higher value; 1 = vehicle-only enzyme signal, 0 = enzyme-free wells. activation factor at 10 µM. AID 2805;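 active = activation factor of at least 2 at 20 µM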
#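 System: mouse IAP enzyme. Reagent: CDP-Star chemiluminescent phosphatase substrate. Benchmarks: DMSO wells, no-enzyme wells. Times: 30 min enzyme-substrate-compound incubation at room temperature. Detection: luminescence from enzymatic CDP-Star hydrolysis. Doses: test compounds delivered from DMSO solution.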
# hIAP activ – increases human intestinal alkaline phosphatase activity. activation factor at 10 µM. 0.16% of 330,000 active. P09923. purified human IAP, CDP-Star luminescence, 30 min; stronger effect = higher value; 1 = vehicle-only enzyme, 0 = enzyme-free background. AID 2524;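 active = activation factor of the enzyme at least 2-fold when tested at 20 µM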
# Target sequence (P09923 whole entry, looked up): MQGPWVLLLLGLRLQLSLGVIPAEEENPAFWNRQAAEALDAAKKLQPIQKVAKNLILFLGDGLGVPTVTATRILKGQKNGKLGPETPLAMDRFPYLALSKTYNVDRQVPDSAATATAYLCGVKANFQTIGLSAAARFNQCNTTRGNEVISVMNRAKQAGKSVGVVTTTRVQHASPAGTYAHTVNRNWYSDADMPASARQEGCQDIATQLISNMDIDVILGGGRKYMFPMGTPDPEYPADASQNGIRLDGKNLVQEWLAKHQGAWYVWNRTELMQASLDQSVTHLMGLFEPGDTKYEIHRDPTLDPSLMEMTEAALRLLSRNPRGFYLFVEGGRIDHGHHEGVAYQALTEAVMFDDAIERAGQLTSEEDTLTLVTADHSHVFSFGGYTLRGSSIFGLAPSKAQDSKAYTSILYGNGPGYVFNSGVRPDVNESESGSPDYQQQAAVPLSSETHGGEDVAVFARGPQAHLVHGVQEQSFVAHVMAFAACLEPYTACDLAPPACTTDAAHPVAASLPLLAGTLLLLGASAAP
# hIAP inh – blocks human intestinal alkaline phosphatase; purified IAP, CDP-Star luminescence, 30 min; inhibition, % at 10 µM; 0.12% of 330,000 active; AID 2544;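 active = inhibition reaching a set limit with compound at 10 µM in the primary screen, cut at about 35% in these data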
# bIAP inh – blocks bovine intestinal alkaline phosphatase activity | purified bovine IAP, CDP-star luminescence, 30 min | 190,000 tested, under 10 active | inhibition, % at 20 µM;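 active = over 50% inhibition of intestinal alkaline phosphatase at 20 µM in the single-dose screen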
#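 System: purified bovine intestinal alkaline phosphatase (IAP) enzyme; Input: IAP diluted 1/65,000,000 in the well; Measured by: CDP-star luminescence signal; Compound dosing: 20 µM single dose; Incubation: 30 min reaction at room temperature.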
# mIAP inh – mouse IAP inhibition. purified mouse IAP, CDP-Star luminescence, 30 min. inhibition, % at 10 µM. 0.2% of 330,000 active. AID 2806;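 active = inhibition of at least 40% at 10 µM in the primary screen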
# A number is an active result; n = inactive; x = not tested or not shown. The list is not random: actives were taken first. Their share in the collection is about 0.72%.
SMILES,bIAP act,mIAP activ,hIAP activ,hIAP inh,bIAP inh,mIAP inh
COc1cccc(CN2CCC(n3nccc3NC(=O)CCCc3ccccc3)CC2)c1O,x,n,n,n,x,n
COc1ccc(NC(=O)CCN2CCN(S(=O)(=O)c3ccc(Br)cc3)CC2)cc1,x,n,n,n,x,n
Nc1ccc(C(=O)OCC(=O)N2c3ccccc3Sc3ccccc32)cc1[N+](=O)[O-],n,x,x,x,n,x
C=C(C)c1cccc(C(C)(C)NC(=O)NC2CC(C)(C)NC(C)(C)C2)c1,n,n,n,n,n,n
N#Cc1c(NC(=O)CSc2ncnc3sccc23)oc(-c2ccco2)c1-c1ccco1,n,n,n,n,n,70
C[C@H](CO)N1C[C@H](C)[C@@H](CN(C)S(=O)(=O)c2ccc(F)cc2)Oc2ccc(NC(=O)Nc3ccccc3)cc2C1=O,x,2.44,n,n,x,n
Cc1nn(-c2ccccc2)c(C)c1/C=C/C(=O)OCC(=O)Nc1ncc(Cl)cc1Cl,10.9,n,n,n,n,n
NNC(=O)Nc1cccc(C(F)(F)F)c1,n,n,n,n,n,n
CCOC(=O)c1ccc(NC(=S)NCCC2=CCCCC2)cc1,n,2.62,n,n,n,n
Cc1cc2nc(CCN(C(=S)NCC(C)C)C3CCCC3)[nH]c2cc1C,n,2.13,n,n,n,n
CCc1ccccc1NC(=O)Nc1ccc(F)cc1,n,n,n,n,n,n
CC(Cc1cccs1)NC(=O)Nc1ccccc1 (stereo not given),n,n,n,n,n,n
COc1cc(C)c2c(c1C=O)Oc1c(c(C)c(O)c3c1C(O)OC3=O)OC2=O (stereo not given),n,n,n,n,n,53.7
S=C(Nc1ccc(Br)cc1)NC1CCCCC1,n,2.5,n,n,n,n
Cn1c(N=Nc2ccccc2)nc2ccccc21,n,n,n,n,x,n
Cc1ccc(NP(=O)(Nc2ccc(C)cc2)Nc2ccc(C)cc2)cc1,n,2.5,n,n,n,n
COc1ccc(/C=N/Nc2cc(=O)n(C)c(=O)n2C)cc1OC,2,n,n,n,n,n
Cc1ccc(C)c(S(=O)(=O)N2CCN(C(=O)c3n[nH]c(=O)c4ccccc34)CC2)c1,x,n,n,n,x,n
Cc1ccc(NC(=O)CN(C(=O)N2CCN(C)CC2)S(=O)(=O)c2ccc(C)cc2)cc1,x,n,n,n,x,n
Cc1ccc2cc(/C=N/NC(=O)c3ccccc3O)c(Cl)nc2c1,2.1,n,n,n,n,n
CCOC(=O)c1cccc(NC(=O)Nc2ccc(OCC)cc2)c1,n,2.9,n,n,n,n
COc1ccc(OCC(O)CNC(=O)c2sccc2Cl)cc1 (stereo not given),x,n,n,n,x,n
CCOC(=O)c1ccc(NC(=O)NCc2ccccc2OC)cc1,n,2.4,n,n,n,n
Fc1ccc(CNC(=S)NCc2ccccc2)cc1,x,n,n,n,x,n
COc1ccc(CC(=O)Nc2ccc(/C(C)=N\NC(=O)c3ccc(Br)o3)cc2)cc1,x,n,n,n,x,n
SMILES,bIAP act,mIAP activ,hIAP activ,hIAP inh,bIAP inh,mIAP inh
C[C@@H](NC(=O)c1nc[nH]c1C(=O)N[C@H](C)c1ccccc1)c1ccccc1,x,n,n,n,x,n
O=C(NC(Nc1ccc(F)cc1)(C(F)(F)F)C(F)(F)F)c1cccnc1,2,n,n,n,n,n
S=C(NCCc1ccc(Cl)cc1)Nc1ccc(Cl)cc1Cl,n,2.3,n,n,n,n
NS(=O)(=O)c1ccc(CCNC(=O)COC(=O)CN2C(=O)C3CCCCC3C2=O)cc1 (stereo not given),n,n,n,n,n,n
Cc1c(C)n(Cc2ccccc2)c2ccc(C(=O)OCCCN(C)C)cc12,2.2,n,n,n,n,n
CCC(C)(C)c1ccc(OCCN2C(=O)NC(C)(C)C2=O)cc1,n,n,n,n,n,n
Cn1cnnc1SCC(=O)N1CCN(C(=O)c2ccco2)CC1,n,n,n,n,n,n
CCOc1ccc2nc(NCCNC(=O)Nc3cccc(C)c3)c(C#N)cc2c1,n,2.2,n,n,n,n
Cc1ccnc(-n2c(C)cc(/C=N/NC(=O)COc3cccc4cccnc34)c2C)c1,x,n,n,n,x,n
S=C(NCc1ccccc1)Nc1ccc(Oc2ccccc2)cc1,x,3.8,n,n,x,n
CCc1ccc(OCC(=O)NNC(=O)c2cc(S(=O)(=O)N(C)C)ccc2N2CCCC2)cc1,x,n,n,n,x,n
COc1ccc(NC(=O)Nc2ccc(Br)c(C)c2)cc1,n,2.06,n,n,n,n
CCCCOC(=O)c1ccc(NC(=O)Nc2ccc(OC)c(OC)c2)cc1,n,2.2,n,n,n,n
Cc1ccc(C)c(NS(=O)(=O)c2cc(C(=O)NCc3ccncc3)ccc2C)c1,x,n,n,n,x,n
COc1ccc(C(=O)COc2ncnc3cc(Cl)ccc23)cc1,x,n,n,n,x,n
O=C(Cc1ccc(Cl)cc1)NC1CCCN(Cc2ccccc2F)C1 (stereo not given),x,n,n,n,x,n
O=C(NC(=S)Nc1ccccc1N1CCCC1)c1ccccc1Br,x,n,n,n,x,n
COc1ccc(NC(=O)Nc2ccc3c(c2)C(=O)N([C@H](C)CO)C[C@H](C)[C@@H](CN(C)C(=O)NC2CCCCC2)O3)cc1,x,2.39,n,n,x,n
O=C(CSCc1cnn(-c2ccccc2)c1-n1cccc1)NCc1cccnc1,n,n,n,n,n,n
CCCc1ccc(C(C)NC(=S)NC2CCCCC2)cc1 (stereo not given),x,2.31,n,n,x,n
CC1CCCN(C(C(=O)Nc2ccc3c(c2)OCO3)c2ccccc2)C1 (stereo not given),2.1,n,n,n,n,n
COc1cccc(NC(=O)CN(C)C(=O)c2ccc(OCc3ccccc3)c(OC)c2)c1,x,n,n,n,x,n
S=C(NCCCc1ccccc1)Nc1ccccc1,x,n,n,n,x,n
COc1ccc(C)cc1NC(=O)C1CCN(S(=O)(=O)c2ccc3c(c2)NC(=O)CO3)CC1,x,n,n,n,x,n
COc1ccccc1NC(=O)CN1CCN(C2c3ccccc3-c3ccccc32)CC1,2,n,n,n,n,n
SMILES,bIAP act,mIAP activ,hIAP activ,hIAP inh,bIAP inh,mIAP inh
O=C(NCC(c1ccccc1)N1CCCC1)C1CCN(C(=O)Nc2ccccc2)CC1 (stereo not given),x,n,n,n,x,n
CCOC(=O)c1sc(NC(=O)CCN2CCN(CC)CC2)c(C(=O)OCC)c1C,n,n,n,n,n,n
O=C(O)CCC1c2cc3c4cc2OC2Oc5cc6c(cc51)C(CCC(=O)O)c1cc5c7cc1OC(O6)c1cc6cc(c1)Oc1cc(cc(C(=O)O)c1)Oc1cc8cc(c1)C(Oc1cc(c(cc1C5CCC(=O)O)C3CCC(=O)O)OC(O4)c1cc(cc(c1)Oc1cc(cc(C(=O)O)c1)O8)Oc1cc(cc(C(=O)O)c1)Oc1cc(cc2c1)Oc1cc(cc(C(=O)O)c1)O6)O7 (stereo not given),x,n,n,n,x,48
S=C(NCCCc1ccccc1)Nc1ccc(Cl)cc1,n,2.7,n,n,n,n
Cc1ccc(NC(=O)CCNS(=O)(=O)c2ccc3[nH]c(=O)oc3c2)cc1C,x,n,n,n,x,n
O=C(O)c1ccccc1NS(=O)(=O)c1ccc2c3c(cccc13)C(=O)N2,n,n,n,n,n,n
COc1cccc(/C=N/NC(=O)c2cnccn2)c1,2.2,n,n,n,n,n
COc1cc(/C=C2\CC/C(=C\c3cc(OC)c(O)c(OC)c3)C2=O)cc(OC)c1O,n,n,n,n,x,55.6

# Bioassay records deposited in PubChem by Sanford-Burnham Center for Chemical Genomics.
